IDH1 mut inh = inhibitors of IDH1 R132H reductase, primary screen, biochemical, plate reader, single point. hit rate 0.18% among 70,000. diaphorase/resazurin fluorescence, 60 min. Isocitrate dehydrogenase [NADP] cytoplasmic (Homo sapiens), O75874. inhibition, % at 10 µM; in the data active = inhibition above about 34%; inconclusive = no clear call, values can overlap the other calls; inactive = below about 11%
T cruzi growth-1 = T. cruzi intracellular proliferation inhibitors, primary screen, cell-based, beta-gal Tulahuen parasites, NIH3T3 host, luminescence; inhibition, % at 8.34 µM; T. cruzi beta-gal in NIH3T3, GalScreen luminescence, 90 h; hit rate 5.9% among 77,000;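 active = mean inhibition above about 93%, with at least 55% of replicates each passing it, limit read from the data, passing the limit was not always enough; inconclusive = only one of those two conditions holds; inactive = neither condition holds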
GASC1 inh = inhibitors of GASC-1 (KDM4C) histone demethylase, primary screen, biochemical, single concentration HTS; hit rate 0.15% among 96,000; GST-KDM4C 2-372, H3K9me3 peptide, LANCE TR-FRET; Lysine-specific demethylase 4C (Homo sapiens), Q9H3R0; inhibition, % at 12.5 µM;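 active = mean replicate inhibition above about 25%, with at least 55% of replicates also reaching it, limit read from the data, passing the limit was not always enough; inconclusive = only one of those two conditions met; inactive = neither condition met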
Target sequence (Q9H3R0 2-372 limits assumed): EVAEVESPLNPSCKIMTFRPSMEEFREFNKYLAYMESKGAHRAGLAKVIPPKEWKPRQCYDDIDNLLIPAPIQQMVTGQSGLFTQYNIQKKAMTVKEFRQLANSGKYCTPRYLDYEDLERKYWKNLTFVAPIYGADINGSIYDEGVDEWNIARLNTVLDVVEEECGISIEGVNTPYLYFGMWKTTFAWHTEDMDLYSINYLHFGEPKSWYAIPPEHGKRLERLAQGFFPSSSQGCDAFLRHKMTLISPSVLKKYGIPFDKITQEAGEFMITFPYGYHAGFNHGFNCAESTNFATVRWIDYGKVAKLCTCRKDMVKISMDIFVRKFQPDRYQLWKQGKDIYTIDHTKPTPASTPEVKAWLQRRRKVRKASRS
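System – N-terminal GST-fused human GASC-1 (KDM4C) fragment, residues 2-372 · Input – enzyme final amount 10 nM · Technique – LANCE TR-FRET, Eu antibody, ULight-streptavidin, EDTA, ex 340 nm, em 618/671 nm · Medium – HEPES buffer, pH 7.5, plus ascorbate · Incubation – enzyme reaction 30 min, then detection 60 min, both room temperature · Reagent – H3K9me3 peptide with Fe(II)/2OG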
T cruzi growth-2 = T. cruzi intracellular proliferation inhibitors, confirmation, cell-based, NIH3T3 host, beta-gal parasite, luminescence, cherry-pick; shares compounds with T cruzi growth-1; T. cruzi beta-gal in NIH3T3, GalScreen luminescence, 90 h; inhibition, % at 8.35 µM; hit rate 72% among 5,600; AID 651739, 2012;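 active = mean replicate inhibition above about 95% and at least 55% of replicates individually reaching it, limit read from the data; inconclusive = only one of the two criteria is met; inactive = neither criterion is met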
T cruzi growth-3 = inhibitors of intracellular T. cruzi replication, confirmation, NIH3T3 host cells, beta-gal parasites, cherry-pick, set 2; hit rate 21% among 5,600; inhibition, % at 2.09 µM; T. cruzi beta-gal in NIH3T3, GalScreen luminescence, 90 h; shares compounds with T cruzi growth-1;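 active = mean inhibition above about 95%, with at least 55% of replicates also reaching it, limit read from the data; inconclusive = meets just one of the two conditions; inactive = meets neither condition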
3T3 cytotox = cytotoxicity in mouse NIH/3T3 fibroblasts, confirmation, cytotoxicity control for T. cruzi proliferation inhibitor project, cell-based, cherry-pick, single point; shares compounds with T cruzi growth-1; NIH/3T3 viability, CellTiter-Glo ATP luminescence, 90 h; cytotoxicity (signal decrease), % at 8.35 µM; hit rate 14% among 5,600; AID 651742, 2012;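 active = mean signal decrease across replicates above about 35% based on untreated-well scatter, with enough replicates individually passing, limit read from the data; inconclusive = no rule stated though some were filed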
3T3 cytotox 2 = NIH/3T3 fibroblast cytotoxicity, confirmation, cytotoxicity control, cell-based, cherry-pick, single point, set 2; AID 651744, 2012; shares compounds with T cruzi growth-1; hit rate 56% among 5,600; inhibition, % at 24.9 µM; NIH/3T3 viability, CellTiter-Glo ATP luminescence, 90 h;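 active = mean loss of cell viability signal at or above a set limit, and enough replicates individually reaching it; inconclusive = meets only the mean limit or only the replicate share; inactive = meets neither condition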
Of the large screens only hits and unclear results are named; the others gave an inactive call (follow-up assays come after a bar, where shown). This is one part of a sample in which hits are shown more often than they occur.

CCc1cccc(OCC(=O)Nc2cc([N+](=O)[O-])ccc2O)c1	none (no result: T cruzi growth-1, GASC1 inh)
OC[C@@H]1[C@H](c2ccc(-c3ccc(F)cc3)cc2)[C@@H]2CN(Cc3ccccn3)CCCCN12	none (no result: IDH1 mut inh)
C[C@H]1CN([C@@H](C)CO)C(=O)Cc2cc(N(C)C)ccc2O[C@@H]1CN(C)Cc1ccc(C(F)(F)F)cc1	T cruzi growth-1 119 | T cruzi growth-2 111 | T cruzi growth-3 inactive | 3T3 cytotox inactive | 3T3 cytotox 2 inactive
C[C@H](CO)N1C[C@H](C)[C@@H](CN(C)C(=O)Nc2ccc(C(F)(F)F)cc2)Oc2c(NC(=O)C3CCOCC3)cccc2C1=O	none
CCNC(=O)C[C@@H]1CC[C@@H]2[C@@H](COc3ccc(NC(=O)c4ccc5c(c4)OCO5)cc3C(=O)N2C)O1	none (no result: IDH1 mut inh)
O=C(C[C@@H]1C[C@@H]2c3cc(NC(=O)Nc4ccccc4F)ccc3O[C@@H]2[C@@H](CO)O1)NCc1ccc(Oc2ccccc2)cc1	none
CN1c2ccc(-c3ccccc3F)cc2[C@H]2[C@H](CCN2C(=O)c2cccc(F)c2)[C@H]1CO	T cruzi growth-1 inconclusive (no result: IDH1 mut inh) | T cruzi growth-2 107 | T cruzi growth-3 inactive | 3T3 cytotox inactive | 3T3 cytotox 2 103
O=C(C[C@@H]1CC[C@H]2[C@@H](COC[C@@H](O)CN2Cc2cccc(-c3ccncc3)c2)O1)N1CCCCC1	none (no result: IDH1 mut inh)
C[C@@H]1CN([C@H](C)CO)C(=O)c2cccc(NC(=O)c3ccncc3)c2O[C@H]1CN(C)Cc1ccncc1	none
O=[N+]([O-])c1ccc(OCCCSc2ncccn2)cc1	none (no result: T cruzi growth-1, GASC1 inh)
Cc1cc(OCC(=O)NCc2ccccn2)c(C)cc1Br	none (no result: T cruzi growth-1, GASC1 inh)
C[C@H]1CN([C@@H](C)CO)C(=O)c2cccc(NC(=O)c3nc4ccccc4s3)c2O[C@H]1CN(C)Cc1ccc(Cl)c(Cl)c1	T cruzi growth-1 97 (no result: IDH1 mut inh) | T cruzi growth-2 112 | T cruzi growth-3 inactive | 3T3 cytotox 47 | 3T3 cytotox 2 54
CN1C(=O)c2cc(NC(=O)Nc3ccc(Cl)cc3)ccc2OC[C@H]2O[C@@H](CC(=O)NCCN3CCCCC3)CC[C@H]21	none (no result: IDH1 mut inh)
O=C1C2=C(c3ccccc3)c3cc(F)ccc3C2Sc2ccccc21 (stereo not given)	none (no result: T cruzi growth-1, GASC1 inh)
Cc1ccccc1NC(=O)CSc1n[nH]c(-c2ccncc2)n1	none (no result: T cruzi growth-1, GASC1 inh)
C[C@H]1CN([C@@H](C)CO)C(=O)c2cccc(NC(=O)Nc3ccc(F)cc3)c2O[C@H]1CN(C)Cc1ccc(Oc2ccccc2)cc1	none (no result: IDH1 mut inh)
OC[C@H]1[C@H](c2ccc(C#Cc3cccnc3)cc2)[C@H]2CN(Cc3ccccc3F)CCCCN21	T cruzi growth-1 110 (no result: IDH1 mut inh) | T cruzi growth-2 107 | T cruzi growth-3 inactive | 3T3 cytotox inactive | 3T3 cytotox 2 103
C[C@@H]1CN([C@@H](C)CO)C(=O)Cc2cc(NC(=O)Nc3cccc4ccccc34)ccc2O[C@H]1CN(C)Cc1ccc(Oc2ccccc2)cc1	T cruzi growth-1 inconclusive | T cruzi growth-2 105 | T cruzi growth-3 107 | 3T3 cytotox inactive | 3T3 cytotox 2 inactive
O=C(CSc1n[nH]c(-c2ccncc2)n1)Nc1ccc(Cl)cc1Cl	none (no result: T cruzi growth-1, GASC1 inh)
O=C(c1ccc(F)cc1)N1CC[C@@H]2[C@@H](CO)Nc3ccc(-c4ccccc4F)cc3[C@@H]21	T cruzi growth-1 109.8 (no result: IDH1 mut inh) | T cruzi growth-2 104.3 | T cruzi growth-3 inactive | 3T3 cytotox inactive | 3T3 cytotox 2 71.1
C[C@H]1CCCCO[C@@H](CN(C)C(=O)Nc2ccccc2)[C@@H](C)CN([C@@H](C)CO)C(=O)c2cc(N(C)C)ccc2O1	none
CN1C(=O)c2cc(NC(=O)c3cccc(Cl)c3)ccc2OC[C@H]2O[C@H](CC(=O)NC3CCCCC3)CC[C@H]21	none (no result: IDH1 mut inh)
C[C@H](CO)N1C[C@H](C)[C@@H](CN(C)Cc2cncnc2)Oc2cc(-c3ccccc3F)ccc2S1(=O)=O	none
C[C@@H]1CN([C@@H](C)CO)C(=O)c2cc(NC(=O)Nc3ccc(C(F)(F)F)cc3)ccc2O[C@@H](C)CCCCO[C@H]1CN(C)S(=O)(=O)c1ccccc1	T cruzi growth-1 109 (no result: IDH1 mut inh) | T cruzi growth-2 103 | T cruzi growth-3 114 | 3T3 cytotox inactive | 3T3 cytotox 2 inactive
COC(=O)C[C@H]1CC[C@H]2[C@H](COc3ccc(NC(=O)Nc4cccc(Cl)c4)cc3C(=O)N2C)O1	T cruzi growth-1 101 (no result: IDH1 mut inh) | T cruzi growth-2 103 | T cruzi growth-3 inconclusive | 3T3 cytotox inconclusive | 3T3 cytotox 2 46
C[C@@H]1CCCCO[C@@H](CN(C)S(=O)(=O)c2ccc(Cl)cc2)[C@H](C)CN([C@@H](C)CO)C(=O)c2cc(NC(=O)Nc3ccc4c(c3)OCO4)ccc2O1	T cruzi growth-1 103 | T cruzi growth-2 110 | T cruzi growth-3 inactive | 3T3 cytotox inactive | 3T3 cytotox 2 inactive
CCOC(=O)c1ccc(NC(=O)CN2C(=O)C3C4C=CC(C5CC45)C3C2=O)cc1 (stereo not given)	none (no result: T cruzi growth-1, GASC1 inh)
COc1ccccc1OCC(O)Cn1cnc2ccccc21 (stereo not given)	none (no result: T cruzi growth-1, GASC1 inh)
OC[C@@H]1[C@@H](c2ccc(C#Cc3cccnc3)cc2)[C@H]2CN(Cc3ccccc3F)CCCCN12	T cruzi growth-1 104 (no result: IDH1 mut inh) | T cruzi growth-2 107 | T cruzi growth-3 inactive | 3T3 cytotox inactive | 3T3 cytotox 2 102
Cc1ccc(-c2nnc3c4ccccc4c(C)nn23)cc1S(=O)(=O)N1CCOCC1	none (no result: T cruzi growth-1, GASC1 inh)
CCCC#Cc1ccc2c(c1)O[C@@H](CN(C)S(C)(=O)=O)[C@H](C)CN([C@@H](C)CO)S2(=O)=O	none
C[C@@H]1CCCCO[C@H](CN(C)C(=O)C2CCCCC2)[C@H](C)CN([C@@H](C)CO)C(=O)c2cc(NS(=O)(=O)c3ccc(Cl)cc3)ccc2O1	T cruzi growth-1 inconclusive (no result: IDH1 mut inh) | T cruzi growth-2 inconclusive | T cruzi growth-3 inactive | 3T3 cytotox inactive | 3T3 cytotox 2 95
Cc1ccc(-c2ccc([C@@H]3[C@H](CO)N4CCCCN(C(=O)c5ccc(F)cc5)C[C@@H]34)cc2)cc1	T cruzi growth-1 111 (no result: IDH1 mut inh) | T cruzi growth-2 98 | T cruzi growth-3 inactive | 3T3 cytotox inconclusive | 3T3 cytotox 2 103

From PubChem
